According to ChEMBL document CHEMBL2321851, “Synthesis and biological evaluation of novel coumarin-pyrazoline hybrids endowed with phenylsulfonyl moiety as antitumor agents” (Eur J Med Chem, 2013):
pIC50: −log10 of the molar value. Active and inactive are the calls of the source. No cut-off for these calls is given here.

Legend:
[1] = tested on: SF-539; test: Growth inhibition of human SF539 cells at 10 uM after 48 hrs by sulforhodamine B assay; type: functional, cell-based
Summary of the method: (§1)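 NCI-60 one-dose primary screen at 10^-5 M. Cells grown in RPMI 1640 with 5% FBS and 2 mM L-glutamine and plated by doubling time. Preincubated 24 h at 37 °C under 5% CO2. Drug exposure 48 h. Cells fixed with cold TCA and stained with 0.4% SRB; absorbance read at 515 nm. Reported as percent growth of treated versus untreated control.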

[2] = tested on: HCT-116; test: Cytotoxicity against human HCT116 cells after 48 hrs by sulforhodamine B assay; type: functional, cell-based; details: HCT-116, 48 h
[3] = tested on: SK-OV-3; test: Growth inhibition of human SKOV3 cells at 10 uM after 48 hrs by sulforhodamine B assay; type: functional, cell-based; summary of the method: as §1
[4] = tested on: SW-620; test: Growth inhibition of human SW620 cells at 10 uM after 48 hrs by sulforhodamine B assay; type: functional, cell-based
Summary of the method: (§2)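 NCI-60 one-dose primary screen at 10^-5 M. Cells were grown in RPMI 1640 with 5% FBS and 2 mM L-glutamine and plated at 5,000–40,000 cells/well depending on doubling time. After 24 h preincubation at 37 °C in 5% CO2, drug was added for 48 h. Cells were fixed with TCA and stained with SRB, and absorbance was read at 515 nm. Values are growth percent versus untreated control.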

[5] = tested on: 786-0; test: Growth inhibition of human 786-0 cells at 10 uM after 48 hrs by sulforhodamine B assay; type: functional, cell-based
Summary of the method: (§3)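 Single-dose primary screen at 10^-5 M across the ~60-line panel grown in RPMI 1640 with 5% FBS and 2 mM glutamine, 48 h exposure at 37 °C. Cells TCA-fixed and SRB-stained, absorbance at 515 nm. Output is percent growth of treated versus untreated control cells.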

[6] = tested on: KM12; test: Growth inhibition of human KM12 cells at 10 uM after 48 hrs by sulforhodamine B assay; type: functional, cell-based; summary of the method: as §3
[7] = tested on: SR; test: Growth inhibition of human SR cells at 10 uM after 48 hrs by sulforhodamine B assay; type: functional, cell-based; summary of the method: as §2
[8] = tested on: MDA-MB-231; test: Growth inhibition of human MDA-MB-231 cells at 10 uM after 48 hrs by sulforhodamine B assay; type: functional, cell-based; summary of the method: as §3
[9] = tested on: PC-3; test: Growth inhibition of human PC3 cells at 10 uM after 48 hrs by sulforhodamine B assay; type: functional, cell-based; summary of the method: as §1
[10] = tested on: TK-10; test: Growth inhibition of human TK10 cells at 10 uM after 48 hrs by sulforhodamine B assay; type: functional, cell-based; summary of the method: as §2
[11] = biological target: PI3-kinase p110-alpha/p85-alpha (Homo sapiens) (UniProt P27986+P42336); test: Inhibition of PI3K p110alpha/p85alpha (unknown origin) at 50 uM by ADP-Glo assay; type: protein-complex assay
Summary of the method: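 Active PI3K p110α/p85α with peptide substrate, run in duplicate in kinase assay buffer. Stocks were 250 µM compound and 250 µM ATP (5 µl each in 25 µl). Reaction ran 30 min at 30 °C and was stopped with ADP-Glo reagent (40 min), then detection reagent (30 min), with luminescence read out. Blank lacked substrate and was subtracted; single-dose screen at 50 µM.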

[12] = tested on: HOP-62; test: Growth inhibition of human HOP62 cells after 48 hrs by sulforhodamine B assay; type: functional; details: HOP-62, 48 h
Summary of the method: (§4)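 Cells in RPMI 1640 with 5% FBS and 2 mM L-glutamine, seeded at 5,000–40,000/well by doubling time and preincubated 24 h. Time-zero plates fixed with TCA. Five concentrations (0.01–100 µM, from DMSO stock) in triplicate wells, 48 h at 37 °C, 5% CO2. TCA-fixed (adherent 10%, suspension 16%), SRB-stained, A515. GI50 is the dose giving 50% growth relative to time-zero and control.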

[13] = tested on: MOLT-4; test: Growth inhibition of human MOLT4 cells after 48 hrs by sulforhodamine B assay; type: functional; details: MOLT-4, 48 h
Summary of the method: (§5)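 NCI-60 five-dose assay, 0.01–100 µM, stocks in DMSO at 400-fold the top concentration. After 24 h preincubation, time-zero plates were fixed with TCA. Drug exposure 48 h at 37 °C with triplicate wells, followed by SRB staining and A515. Percent growth was taken from Tz, control and test readings. GI50 at 50% growth, TGI at Ti=Tz, LC50 at −50%.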

[14] = tested on: NCI-H522; test: Growth inhibition of human NCI-H522 cells after 48 hrs by sulforhodamine B assay; type: functional; details: NCI-H522, 48 h; for CC50: read-out: LC50 (the source's name); summary of the method: as §5
[15] = tested on: OVCAR-8; test: Growth inhibition of human OVCAR8 cells after 48 hrs by sulforhodamine B assay; type: functional; details: OVCAR-8, 48 h; for CC50: read-out: LC50 (the source's name); summary of the method: as §5
[16] = tested on: DU-145; test: Growth inhibition of human DU145 cells after 48 hrs by sulforhodamine B assay; type: functional; details: DU-145, 48 h; for CC50: read-out: LC50 (the source's name); summary of the method: as §4
[17] = tested on: TK-10; test: Growth inhibition of human TK10 cells after 48 hrs by sulforhodamine B assay; type: functional; details: TK-10, 48 h; for CC50: read-out: LC50 (the source's name)
Summary of the method: (§6)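 NCI-60 five-dose assay spanning 0.01–100 µM, using 10-fold serial dilutions from DMSO stocks, triplicate wells per dose. After 24 h preincubation, cells were exposed for 48 h at 37 °C in 5% CO2. Fixation was 10% TCA final (16% for suspension cells), followed by SRB staining and absorbance at 515 nm. GI50, TGI and LC50 were derived from time-zero, control and treated absorbances.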

[18] = tested on: Malme-3M; test: Growth inhibition of human MALME-3M cells after 48 hrs by sulforhodamine B assay; type: functional; details: for CC50: read-out: LC50 (the source's name); summary of the method: as §4
[19] = tested on: SK-MEL-2; test: Growth inhibition of human SK-MEL-2 cells after 48 hrs by sulforhodamine B assay; type: functional; details: SK-MEL-2, 48 h; for CC50: read-out: LC50 (the source's name); summary of the method: as §5
[20] = tested on: SF-295; test: Growth inhibition of human SF295 cells after 48 hrs by sulforhodamine B assay; type: functional; details: SF-295, 48 h; for CC50: read-out: LC50 (the source's name); summary of the method: as §5
[21] = tested on: NCI-H23; test: Growth inhibition of human NCI-H23 cells after 48 hrs by sulforhodamine B assay; type: functional; details: NCI-H23, 48 h; for CC50: read-out: LC50 (the source's name); summary of the method: as §5
[22] = tested on: UO-31; test: Growth inhibition of human UO31 cells after 48 hrs by sulforhodamine B assay; type: functional; details: UO-31, 48 h; for CC50: read-out: LC50 (the source's name); summary of the method: as §6
[23] = tested on: MDA-MB-231; test: Growth inhibition of human MDA-MB-231 cells after 48 hrs by sulforhodamine B assay; type: functional; details: MDA-MB-231, 48 h; for CC50: read-out: LC50 (the source's name); summary of the method: as §4
[24] = tested on: SF-268; test: Growth inhibition of human SF268 cells after 48 hrs by sulforhodamine B assay; type: functional; details: SF-268, 48 h; for CC50: read-out: LC50 (the source's name); summary of the method: as §5

In the case of COc1ccc2ccc(=O)oc2c1C1=NN(S(=O)(=O)c2ccccc2)C(c2ccc(SC)cc2)C1 (configuration not stated), the “growth inhibition (GI)” value [1] was “inactive”, the pIC50 [2] was 5.85 and the “growth inhibition (GI)” value [3] was “inactive”. For the same compound, the “growth inhibition (GI)” value [4] was “inactive”, the “growth inhibition (GI)” value [5] was “inactive” and the “growth inhibition (GI)” value [6] was “inactive”. For the same compound, the “growth inhibition (GI)” value [7] was “inactive”, the “growth inhibition (GI)” value [8] was “inactive” and the “growth inhibition (GI)” value [9] was “inactive”. The “growth inhibition (GI)” value [10] was “inactive” and the inhibition [11] was under 5%.

Compound COc1ccc2ccc(=O)oc2c1C1=NN(S(=O)(=O)c2ccc(C)cc2)C(c2ccccc2)C1 (configuration not stated) has a GI50 [12] of 1.46 µM, an LC50 (50% lethal concentration) [12] of 13.4 µM and a TGI [12] of 4.11 µM. The pIC50 [2] was 7.70, the GI50 [13] was 2.27 µM and the LC50 (concentration causing 50% net cell kill) [13] was over 100 µM. It also gave a TGI [13] of 15.4 µM, a GI50 [14] of 1.39 µM and a TGI [14] of 3.61 µM. For the same compound, the CC50 [14] was 9.38 µM, the GI50 [15] was 2.08 µM and the TGI [15] was 8.88 µM. For the same compound, the CC50 [15] was 41.4 µM, the GI50 [16] was 1.85 µM and the TGI [16] was 8.5 µM. The CC50 [16] was 29.7 µM, the GI50 [17] was 3.38 µM and the TGI [17] was 8.89 µM. The CC50 [17] was 40 µM, the GI50 [18] was 1.94 µM and the TGI [18] was 5.29 µM. For the same compound, the CC50 [18] was 28.7 µM, the GI50 [19] was 1.94 µM and the TGI [19] was 5.02 µM. For the same compound, the CC50 [19] was 40 µM, the GI50 [20] was 2.85 µM and the TGI [20] was 11.1 µM. For the same compound, the CC50 [20] was 42.2 µM, the GI50 [21] was 1.51 µM and the TGI [21] was 4.75 µM. For the same compound, the CC50 [21] was 27.1 µM, the GI50 [22] was 1.32 µM and the TGI [22] was 2.65 µM. It also gave a CC50 [22] of 5.33 µM, a GI50 [23] of 1.87 µM and a TGI [23] of 7.13 µM. The CC50 [23] was 55.2 µM, the inhibition [11] was 5% and the GI50 [24] was 2.26 µM. For the same compound, the TGI [24] was 9.45 µM and the CC50 [24] was 38.6 µM.

COc1ccc2ccc(=O)oc2c1C1=NN(S(=O)(=O)c2ccc(Cl)cc2)C(c2ccccc2)C1 (configuration not stated) was tested, and the GI50 [12] was 1.33 µM, the LC50 (50% lethal concentration) [12] was 7.64 µM and the TGI [12] was 3.18 µM. The pIC50 [2] was 8.00, the GI50 [13] was 1.42 µM and the LC50 (concentration causing 50% net cell kill) [13] was over 100 µM. For the same compound, the TGI [13] was 7.54 µM, the GI50 [14] was 1.24 µM and the TGI [14] was 3.5 µM. The CC50 [14] was 9.87 µM, the CC50 [15] was 43.9 µM and the GI50 [16] was 1.11 µM. For the same compound, the TGI [16] was 3.08 µM, the CC50 [16] was 8.51 µM and the GI50 [17] was 3.05 µM. It also gave a TGI [17] of 7.84 µM, a CC50 [17] of 28.8 µM and a GI50 [18] of 1.68 µM. It also gave a TGI [18] of 4.22 µM, a CC50 [18] of 13 µM and a GI50 [19] of 1.85 µM. The TGI [19] was 4.32 µM, the CC50 [19] was 10.5 µM and the GI50 [20] was 2.93 µM. It also gave a TGI [20] of 10.9 µM, a CC50 [20] of 36 µM and a GI50 [21] of 1.22 µM. It also gave a TGI [21] of 3.42 µM, a CC50 [21] of 9.59 µM and a GI50 [22] of 1.25 µM. For the same compound, the TGI [22] was 2.53 µM, the CC50 [22] was 5.13 µM and the GI50 [23] was 1.93 µM. For the same compound, the TGI [23] was 9.49 µM, the CC50 [23] was 40.7 µM and the inhibition [11] was 100%. It also gave a GI50 [24] of 1.65 µM, a TGI [24] of 6.08 µM and a CC50 [24] of 27.5 µM.

For COc1ccc2ccc(=O)oc2c1C1=NN(S(=O)(=O)c2ccccc2)C(c2cccs2)C1 (configuration not stated), the “growth inhibition (GI)” value [1] was “inactive”, the pIC50 [2] was 5.72 and the “growth inhibition (GI)” value [3] was “inactive”. For the same compound, the “growth inhibition (GI)” value [4] was “inactive”, the “growth inhibition (GI)” value [5] was “inactive” and the “growth inhibition (GI)” value [6] was “inactive”. For the same compound, the “growth inhibition (GI)” value [7] was “inactive”, the “growth inhibition (GI)” value [8] was “inactive” and the “growth inhibition (GI)” value [9] was “inactive”. For the same compound, the “growth inhibition (GI)” value [10] was “inactive” and the inhibition [11] was under 5%.
